Measured values: ChEMBL document CHEMBL2429849, “Substrate-based fragment identification for the development of selective, nonpeptidic inhibitors of striatal-enriched protein tyrosine phosphatase” (J Med Chem, 2013)
Calls of active or inactive are those of the source. The rule behind the calls is not given here.

How the values were obtained:
[1] = target: T1, Tyrosine-protein phosphatase non-receptor type 5 (Rattus norvegicus) (UniProt P35234); test: Inhibition of STEP in Sprague-Dawley rat embryo primary cortical neurons assessed as phosphorylation of Pyk2 at 0.1 to 10 uM after 1 hr by Western blot analysis; conditions: Cerebral cortex neuron
T1 sequence (whole entry): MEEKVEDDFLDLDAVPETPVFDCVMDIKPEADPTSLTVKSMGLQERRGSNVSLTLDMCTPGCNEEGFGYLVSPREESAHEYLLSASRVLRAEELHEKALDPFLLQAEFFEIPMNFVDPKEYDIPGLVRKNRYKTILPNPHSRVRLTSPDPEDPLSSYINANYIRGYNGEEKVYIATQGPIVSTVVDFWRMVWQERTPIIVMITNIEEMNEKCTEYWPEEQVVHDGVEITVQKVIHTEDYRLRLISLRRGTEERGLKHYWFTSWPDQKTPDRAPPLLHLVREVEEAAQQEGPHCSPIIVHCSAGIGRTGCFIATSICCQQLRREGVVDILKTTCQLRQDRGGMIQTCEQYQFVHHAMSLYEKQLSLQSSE
Procedure, shortened: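 E18 rat cortical neurons were trypsin-dissociated and plated on poly-D-lysine in Neurobasal with 2% B27, then grown 18–21 days at 37 °C. Compound was added at final 0, 0.1, 1 or 10 μM (0.1% DMSO) for 1 h at 37 °C. Cells were lysed in RIPA with protease/phosphatase inhibitors and protein measured by BCA. Phospho and total proteins were blotted by SDS-PAGE, with antibodies overnight at 4 °C and chemiluminescent detection.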

[2] = target: T2, Dual specificity protein phosphatase 10 (Homo sapiens, UniProt Q9Y6W6); test: Inhibition of human MKP5 using DiFMUP as substrate after 5 mins by spectrophotometric plate reader analysis
T2 sequence (Q9Y6W6 whole entry): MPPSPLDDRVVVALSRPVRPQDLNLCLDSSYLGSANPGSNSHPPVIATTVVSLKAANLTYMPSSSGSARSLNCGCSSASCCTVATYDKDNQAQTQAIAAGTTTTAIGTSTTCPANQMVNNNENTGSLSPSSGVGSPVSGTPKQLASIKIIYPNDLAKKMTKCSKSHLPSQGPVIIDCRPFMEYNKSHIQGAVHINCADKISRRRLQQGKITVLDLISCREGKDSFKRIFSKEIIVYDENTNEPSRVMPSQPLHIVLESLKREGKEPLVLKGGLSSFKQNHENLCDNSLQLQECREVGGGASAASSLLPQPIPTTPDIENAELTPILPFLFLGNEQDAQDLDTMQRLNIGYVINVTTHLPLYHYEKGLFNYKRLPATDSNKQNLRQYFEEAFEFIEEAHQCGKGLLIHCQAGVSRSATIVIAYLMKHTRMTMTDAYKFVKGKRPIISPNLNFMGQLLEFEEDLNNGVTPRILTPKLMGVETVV
Procedure, shortened: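 The […] substrate was DiFMUP. Buffer was Tris-HCl pH 8.0 with Triton X-100 and 5 mM DTT. Inhibitor was preincubated with enzyme for 5 min at 27 °C before adding substrate. Ki from nonlinear regression of initial-rate substrate–velocity data at several inhibitor concentrations; at least duplicate.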

[3] = target: T3, Receptor-type tyrosine-protein phosphatase C (Homo sapiens, UniProt P08575); test: Inhibition of human CD45 using pNPP as substrate after 5 mins by spectrophotometric plate reader analysis
T3 sequence (P08575 whole entry): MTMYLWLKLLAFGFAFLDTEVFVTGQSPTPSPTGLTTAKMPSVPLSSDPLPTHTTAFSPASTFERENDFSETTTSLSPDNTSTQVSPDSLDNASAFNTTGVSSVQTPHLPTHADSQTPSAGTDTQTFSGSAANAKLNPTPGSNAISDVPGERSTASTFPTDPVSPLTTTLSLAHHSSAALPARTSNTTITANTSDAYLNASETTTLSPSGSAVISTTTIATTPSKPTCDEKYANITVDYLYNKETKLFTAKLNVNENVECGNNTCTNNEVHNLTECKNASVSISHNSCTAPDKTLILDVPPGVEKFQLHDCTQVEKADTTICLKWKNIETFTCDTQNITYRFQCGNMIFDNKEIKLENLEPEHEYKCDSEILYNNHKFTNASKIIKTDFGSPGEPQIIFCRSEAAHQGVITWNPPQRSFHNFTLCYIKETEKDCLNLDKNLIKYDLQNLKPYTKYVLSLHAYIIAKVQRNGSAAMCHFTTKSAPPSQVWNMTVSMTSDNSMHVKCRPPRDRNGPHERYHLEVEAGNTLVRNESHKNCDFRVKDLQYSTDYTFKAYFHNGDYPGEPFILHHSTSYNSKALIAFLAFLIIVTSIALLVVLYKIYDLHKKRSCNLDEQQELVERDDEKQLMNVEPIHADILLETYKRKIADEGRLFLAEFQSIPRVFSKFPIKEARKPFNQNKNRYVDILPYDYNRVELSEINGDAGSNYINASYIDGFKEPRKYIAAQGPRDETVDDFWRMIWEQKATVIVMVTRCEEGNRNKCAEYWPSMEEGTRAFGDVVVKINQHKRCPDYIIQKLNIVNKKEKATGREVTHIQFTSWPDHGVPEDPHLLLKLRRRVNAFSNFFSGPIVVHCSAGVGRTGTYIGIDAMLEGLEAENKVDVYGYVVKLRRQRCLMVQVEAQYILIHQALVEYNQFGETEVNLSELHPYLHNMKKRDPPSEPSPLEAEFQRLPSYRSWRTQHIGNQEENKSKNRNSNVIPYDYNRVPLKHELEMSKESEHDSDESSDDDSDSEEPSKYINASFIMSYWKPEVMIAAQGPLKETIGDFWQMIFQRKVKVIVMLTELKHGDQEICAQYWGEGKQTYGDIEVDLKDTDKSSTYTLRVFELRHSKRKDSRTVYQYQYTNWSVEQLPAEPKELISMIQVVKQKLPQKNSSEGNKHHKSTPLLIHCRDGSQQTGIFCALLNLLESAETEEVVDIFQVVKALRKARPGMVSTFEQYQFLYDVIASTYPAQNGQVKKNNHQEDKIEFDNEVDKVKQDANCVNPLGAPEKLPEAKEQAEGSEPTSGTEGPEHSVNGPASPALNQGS
Procedure, shortened: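 Enzyme preincubated 5 min at 27 °C with serially diluted inhibitor (from DMSO) in imidazole/NaCl buffer pH 7.0 with 0.01% Triton X-100 and 5 mM DTT. Started with pNPP (500 μM in assay) and read at 405 nm for 20 min. The pNPP KM was measured for each enzyme. Ki from nonlinear regression of substrate–velocity curves at several inhibitor levels; at least duplicate.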

[4] = species: Homo sapiens; test: Selectivity ratio of Ki for human LAR to Ki for human STEP
Procedure, shortened: (§1)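 STEP, CD45, LAR and TC-PTP used pNPP (500 μM) in imidazole/NaCl pH 7.0 with Triton X-100, read at 405 nm for 20 min. MKP5 used DiFMUP in Tris-HCl pH 8.0. The enzyme's own pNPP KM was used in analysis; ratio of the Ki values.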

[5] = Effective permeability of the compound at pH 7.4 by PAMPA; type: ADME; conditions: read-out: Peff
[6] = species: Homo sapiens; test: Selectivity ratio of Ki for human MKP5 to Ki for human STEP; procedure, shortened: as §1

SMILES | inhibition [1] | Ki [2] | Ki [3] | Ratio Ki [4] | Papp [5] | Ratio Ki [6]
O=P(O)(O)[C@H](O)c1ccc(-c2cccc([C@H](O)c3ccc(Cl)c(Cl)c3)c2)cc1 | Active | > 500 µM | 270 µM | 50 | – | –
O=P(O)(O)[C@H](O)c1ccc(-c2cccc([C@@H](O)c3ccc(Cl)c(Cl)c3)c2)cc1 | Active | 340 µM | 340 µM | 40 | < 0.1 ×10⁻⁶ cm/s | 41
